This is an account of results in ChEMBL document CHEMBL3045343, “Nematicidal activity of 2-thiophenecarboxaldehyde and methylisothiocyanate from caper (Capparis spinosa) against Meloidogyne incognita” (J Agric Food Chem, 2012).

The EC50 is the concentration that produces a half-maximal response. One may read the mortality as the percentage killed. A high value points to fewer survivors.

Assay [1] concerns Meloidogyne incognita. Nature of the assay: Nematicidal activity against Meloidogyne incognita (root-knot nematode) juveniles J2 assessed as paralysis after 1 day. The settings on record: 24 h. It counts as functional, organism-based. Put shortly:
(§1)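 M. incognita (Italian population reared on tomato cv. Roma VF) J2 hatched from egg masses in distilled water at 25 ± 2 °C. Methanol stocks diluted with Tween 20 in water (final methanol ≤1% v/v). Working solution at double strength mixed 1:1 with a suspension of 25 J2 per well. Held covered, dark, 20 °C. Paralysis scored by inverted microscope. Corrected by Schneider-Orelli against water control. EC50 from log-logistic regression. Six replicates; four experiments.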

Assay [2] concerns Meloidogyne incognita. In words: Nematicidal activity against Meloidogyne incognita (root-knot nematode) juveniles J2 assessed as paralysis after 1 hr. Type of assay: functional, organism-based. Put shortly:
as §1

Assay [3] concerns Meloidogyne incognita. Nature of the assay: Toxicity against Meloidogyne incognita (root-knot nematode) juveniles J2 at 100 mg/L after 24 hr. Type of assay: functional. An outline of the steps: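 J2 were immersed in 100 mg/L test solution in multiwell plates containing 25 J2 per well. Plates were held in the dark at 20 °C. Paralysis or death was scored by microscope after 24 h and corrected against the water control.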

≈ marks a conversion by molar mass, not a printed value.

On to `N#Cc1ccc(C=O)s1`, for which the EC50 in assay [1] and in assay [2] was more than 250 µg/mL in each case.
With `O=Cc1ccc[nH]1`, the figures for the EC50 in assay [1] and in assay [2] were 392 µg/mL (≈ 4120 µM) and more than 1000 µg/mL, respectively.
For `Cn1cccc1C=O`, the EC50 in assay [1] and in assay [2] was more than 1000 µg/mL each time.
Turning to `N#Cc1c[nH]c2ccccc12`, the figures for the EC50 in assay [1] and in assay [2] were 68.9 µg/mL (≈ 485 µM) and more than 250 µg/mL, respectively.
For `N#Cc1ccc(C#N)s1` [2,5-THIOPHENEDINITRILE] the same measures were more than 250 µg/mL and more than 250 µg/mL.
On to `O=Cc1ccc(C=O)s1` [2,5-THIOPHENENEDICARBOXALDEHYDE], for which the values for the EC50 in assay [1] and in assay [2] were 1.13 µg/mL (≈ 8.06 µM) and 1.2 µg/mL (≈ 8.56 µM), respectively.
For `O=Cc1ccccn1` [2-PYRIDINECARBOXALDEHYDE], the EC50 in assay [1] came out at 3.6 µg/mL (≈ 33.6 µM); in assay [2], 25 µg/mL (≈ 233 µM). Moreover, the mortality at 100 µg/mL in assay [3] was 100%.
`O=C1CCCN1` [2-PYRROLIDONE]: the EC50 in assay [1] and in assay [2] was more than 250 µg/mL in each case.
For the compound `N#Cc1cccs1` [2-THIOPHENECARBONITRILE], the EC50 in assay [1] and in assay [2] was more than 100 µg/mL each time.
As to `O/N=C/c1cccs1` [2-THIOPHENECARBOXALDEHYDE OXIME], the EC50 in assay [1] and in assay [2] was more than 250 µg/mL throughout.
Regarding `O=Cc1cccs1` [2-THIOPHENENECARBOXALDEHYDE], the EC50 in assay [1] was 14.1 µg/mL (≈ 126 µM); in assay [2] it was 105 µg/mL (≈ 936 µM). This compound had a mortality at 100 µg/mL in assay [3] of 100%.
Consider `O=Cc1c[nH]c2ccccc12` [3-FORMYLINDOLE], for which the EC50 in assay [1] is 301 µg/mL (≈ 2070 µM); in assay [2] it was more than 250 µg/mL.
For `O=C1Nc2ccccc2C1=O` [ISATIN] the same measures were more than 250 µg/mL and more than 250 µg/mL.
For `CN=C=S` [METHYLISOTHIOCYANATE] the same measures were 7.86 µg/mL (≈ 107 µM) and more than 10 µg/mL.
On to `O=Cc1cccnc1` [NICOTINALDEHYDE], for which the concentration for a half-maximal effect (EC50) was more than 10 µg/mL in assay [1] and more than 250 µg/mL in assay [2].
